DAGLB inhibitor: DAGLB lipase inhibitors, primary screen, biochemical, fluorescence, HTS; Diacylglycerol lipase-beta (Homo sapiens), Q8NCG7; HEK293T DAGLB membrane lysate, EnzChek fluorogenic substrate; inhibition, % at 5.17 µM; hit rate 0.059% among 340,000; AID 504411, 2011; in the data active means inhibition above about 34%
PLC-beta3 inh: human PLC-beta3 inhibitors, primary screen, biochemical, fluorescence; Purified PLC-beta3, fluorogenic substrate; inhibition, % at 12.2 µM; hit rate 0.18% among 370,000; AID 720704, 2013; in the data active means inhibition above about 11%
PLC-gamma1 inh: PLC-gamma1 enzyme inhibitors, primary screen, biochemical, fluorescence, purified enzyme; 1-phosphatidylinositol 4,5-bisphosphate phosphodiesterase gamma-1 (Homo sapiens), P19174; fluorogenic substrate; inhibition, % at 12.2 µM; hit rate 0.84% among 370,000; in the data active means inhibition above about 9.5%
HGIII-sPLA2 inh: human group III sPLA2 inhibitors, primary screen, biochemical, QFRET, BODIPY PC-A2 liposome substrate; QFRET BODIPY PC-A2 liposome hydrolysis, fluorescence; inhibition, % at 12.2 µM; hit rate 0.56% among 370,000;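 active means inhibition above mean plus 3 SD of compounds lying within the high and low control bounds, cut at about 19% in these data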
Target sequence (Q9NZ20 whole entry, looked up): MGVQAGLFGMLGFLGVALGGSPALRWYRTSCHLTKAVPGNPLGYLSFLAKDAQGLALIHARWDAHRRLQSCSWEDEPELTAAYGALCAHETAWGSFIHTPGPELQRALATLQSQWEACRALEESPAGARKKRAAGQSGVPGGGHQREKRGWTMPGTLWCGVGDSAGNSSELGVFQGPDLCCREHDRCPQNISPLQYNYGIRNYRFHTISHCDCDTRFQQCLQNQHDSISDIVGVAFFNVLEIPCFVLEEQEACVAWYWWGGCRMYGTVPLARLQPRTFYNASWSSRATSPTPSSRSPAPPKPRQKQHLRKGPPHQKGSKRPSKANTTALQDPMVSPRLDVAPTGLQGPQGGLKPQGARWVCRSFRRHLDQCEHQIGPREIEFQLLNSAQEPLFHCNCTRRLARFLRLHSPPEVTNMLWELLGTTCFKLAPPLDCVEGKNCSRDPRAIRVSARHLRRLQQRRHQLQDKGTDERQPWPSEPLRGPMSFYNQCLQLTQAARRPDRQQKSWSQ
TbMetRS inhib: T. brucei MetRS inhibitors, primary screen, biochemical, luminescence; methionyl-tRNA synthetase (Trypanosoma brucei brucei); purified T. brucei MetRS, ATP depletion, Kinase-Glo luminescence; inhibition, % at 11.9 µM; hit rate 0.4% among 360,000; AID 624268, 2012;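 active means inhibition above a per-plate cutoff of the control wells' mean inhibition plus 3 SD, cut at about 5.5% in these data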
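Material: parasite MetRS enzyme / Replication: singlicate, one well per compound / Signal: luminescence of leftover ATP / Schedule: 2 h aminoacylation at 25 °C after 15 min preincubation / Medium: HEPES-MgCl2-KCl buffer plus DTT, spermine, BSA, pyrophosphatase / Doses: 11.9 µM single point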
sPLA2 confirm: human group III sPLA2 inhibitors, confirmation, biochemical, QFRET, triplicate | hit rate 34% among 2,000 | inhibition, % at 12.2 µM | shares compounds with HGIII-sPLA2 inh | recombinant hGIII-sPLA2, BODIPY PC-A2 QFRET fluorescence | AID 743280, 2014;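 active means mean inhibition across triplicates above the hit cutoff set in the earlier primary screen, cut at about 19% in these data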
BODIPY interf: 535nm fluorescence optical interference, confirmation, artefact control for HGIII-sPLA2 inhibitor project, biochemical, QFRET; shares compounds with HGIII-sPLA2 inh; BODIPY FL product fluorescence interference; inhibition, % at 12.2 µM; hit rate 8.5% among 2,000;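 active means average inhibition above the solvent-only control mean plus 3 SD, cut at about 6% in these data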
535nm interf DR: 535nm fluorescence optical interference, dose response, artefact control for HGIII-sPLA2 inhibitor project, biochemical, QFRET | shares compounds with HGIII-sPLA2 inh | BODIPY FL product fluorescence interference, cell-free | IC50, µM | 240 tested, under 10 active;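 active means IC50 at or below 10 µM; inactive means IC50 above 10 µM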
Of the large screens only hits and unclear results are named; the others gave an inactive call (follow-up assays come after a bar, where shown). The list is not random: actives were taken first. Their share in the collection is about 1.9%.

C[C@H]1[C@H](NC(=O)c2ccc(Cl)cc2)CC[C@@]23CCCN2C(=O)CCC[C@@H]13	none (no result: DAGLB inhibitor, TbMetRS inhib)
O=C(NNC(=S)Nc1ccc(Br)cc1)c1cccnc1	HGIII-sPLA2 inh 19 | sPLA2 confirm 31 | BODIPY interf inactive | 535nm interf DR inactive
O=C1c2ccccc2C(=O)c2c(Nc3ccc(CCO)cc3)ccc(O)c21	HGIII-sPLA2 inh 20.8 | sPLA2 confirm 48.1 | BODIPY interf inactive | 535nm interf DR inactive
Cn1c(CC(=O)Nc2ccc(Cl)c(Cl)c2)nnc1SCC(=O)Nc1nccs1	none
Cc1ccc(-c2cc(C(=O)NN=Cc3c(O)ccc4ccccc34)[nH]n2)cc1C	HGIII-sPLA2 inh 26.4 (no result: DAGLB inhibitor, TbMetRS inhib) | sPLA2 confirm inactive | BODIPY interf inactive
CCCOc1ccc(C(=O)N/N=C/c2c[nH]c3ccc(Br)cc23)cc1	none
Cc1nc2c(-c3ccc(F)cc3)cnn2c(N)c1-c1ccccc1	none
O=C(NCCc1ccccc1)OCc1cn(Cc2cc(F)cc(F)c2)nn1	none (no result: DAGLB inhibitor, TbMetRS inhib)
O=C(NC(=S)Nc1ccc2oc(=O)ccc2c1)c1cc2ccccc2o1	HGIII-sPLA2 inh 22.3 | sPLA2 confirm inactive | BODIPY interf inactive
Cc1ccc(CNC(=O)CCn2nc(-c3ccc(Cl)cc3)ccc2=O)cc1	none
N=c1n(CCN2CCCCC2)c2ccccc2n1CC(O)c1ccco1 (stereo not given)	HGIII-sPLA2 inh 20.6 | sPLA2 confirm inactive | BODIPY interf inactive
COC(=O)[C@]12C[C@H](CC(=O)N3CCSCC3)C(=O)N(CCC3=CCCCC3)C1=C[C@H](C1CCCC1)O[C@@H]2C	none (no result: DAGLB inhibitor, TbMetRS inhib)
Cc1ccn2c(Nc3ccccc3C)c(-c3ccccn3)nc2c1	HGIII-sPLA2 inh 20.8 | sPLA2 confirm 30.1 | BODIPY interf inactive | 535nm interf DR inactive
COc1cccc(NC(=S)NNC(=O)c2ccccc2OC(F)F)c1	HGIII-sPLA2 inh 25.2 | sPLA2 confirm 30.8 | BODIPY interf inactive
O=C(NC1=N[C@@]2(C=C3CCCCC3n3c(=O)n(-c4ccccc4)c(=O)n32)[C@H](Cc2ccccc2)N1Cc1ccccc1)c1ccccc1 (stereo not given in full)	none (no result: DAGLB inhibitor, TbMetRS inhib)
COc1ccc(-c2c(C)nc3c(-c4ccc(F)cc4)cnn3c2N)cc1	HGIII-sPLA2 inh 19 | sPLA2 confirm inactive | BODIPY interf inactive
Cc1nnc(SCC(=O)Nc2sc3c(c2C#N)CCCCC3)n1N	none
COc1ccc(N2C[C@@]3(O)CC[C@@H](O)[C@@H](OC)[C@@H]3[C@@](C)(O)[C@@H]2CC=C(C)C)cc1	none (no result: DAGLB inhibitor, TbMetRS inhib)
COc1cccc(/C=C2\CC3(OC(=O)C4CCCC4)CCCN2C3)c1 (stereo not given)	none (no result: DAGLB inhibitor, TbMetRS inhib)
O=C(Cn1nnc(N2CCCCC2)n1)NN=Cc1ccccc1O	none (no result: DAGLB inhibitor, TbMetRS inhib)
O=C(NN=Cc1c(O)ccc2ccccc12)c1ccc2c(c1)OCO2	HGIII-sPLA2 inh 37.2 | sPLA2 confirm inactive | BODIPY interf inactive
O=C(CNc1nnnn1-c1ccccc1)N1CCCC1	none (no result: DAGLB inhibitor, TbMetRS inhib)
Cc1csc(NC(=O)CSc2nnc(-c3ccncc3)n2C)n1	none
CCCCNC(=O)CCn1c(=O)c2ccccc2n(CC(=O)NCCc2ccc(OC)c(OC)c2)c1=O	HGIII-sPLA2 inh 21 | sPLA2 confirm inactive | BODIPY interf inactive
O=C(N1CCC(Cc2ccccc2)CC1)n1ncc(C(O)(c2ccccc2)c2ccccc2)n1	none (no result: DAGLB inhibitor, TbMetRS inhib)
CCOc1ccc(-n2c(SCC(=O)c3ccc4ccccc4c3)nnc2-c2cccc(Cl)c2)cc1	none (no result: DAGLB inhibitor, TbMetRS inhib)
O=C(NNC(=S)Nc1ccc(C(=O)O)c(O)c1)c1ccncc1	HGIII-sPLA2 inh 20 | sPLA2 confirm inactive | BODIPY interf inactive
Cc1c(-c2csc(N)n2)c2ccccc2n1C	HGIII-sPLA2 inh 20.2 | sPLA2 confirm inactive | BODIPY interf inactive
